From PubChem BioAssay
Mdm2 MdmX PPI: inhibitors of human Mdm2-MdmX association, primary screen, cell-based, luminescence, split luciferase, SaOS-2, uHTS; SaOS-2 split-luciferase Mdm2/MdmX complementation; AID 485346, 2010; inhibition, % at 8 µM; hit rate 3% among 330,000;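 active = inhibition of at least 50% at 8 µM in the primary screen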
Target sequence (O15151 whole entry, looked up): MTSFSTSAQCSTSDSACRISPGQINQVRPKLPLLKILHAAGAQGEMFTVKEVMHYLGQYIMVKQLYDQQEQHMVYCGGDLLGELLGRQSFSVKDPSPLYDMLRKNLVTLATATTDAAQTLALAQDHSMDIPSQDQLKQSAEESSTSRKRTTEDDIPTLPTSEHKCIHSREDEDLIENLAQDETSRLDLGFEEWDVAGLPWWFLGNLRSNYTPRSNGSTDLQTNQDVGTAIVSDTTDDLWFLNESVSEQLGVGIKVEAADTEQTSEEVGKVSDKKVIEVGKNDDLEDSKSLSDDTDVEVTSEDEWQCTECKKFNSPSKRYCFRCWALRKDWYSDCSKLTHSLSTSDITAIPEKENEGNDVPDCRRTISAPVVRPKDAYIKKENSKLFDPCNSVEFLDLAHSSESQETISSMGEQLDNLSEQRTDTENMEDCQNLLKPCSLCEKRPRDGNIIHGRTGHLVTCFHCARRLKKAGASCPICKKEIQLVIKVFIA
Target sequence (Q00987 whole entry, looked up): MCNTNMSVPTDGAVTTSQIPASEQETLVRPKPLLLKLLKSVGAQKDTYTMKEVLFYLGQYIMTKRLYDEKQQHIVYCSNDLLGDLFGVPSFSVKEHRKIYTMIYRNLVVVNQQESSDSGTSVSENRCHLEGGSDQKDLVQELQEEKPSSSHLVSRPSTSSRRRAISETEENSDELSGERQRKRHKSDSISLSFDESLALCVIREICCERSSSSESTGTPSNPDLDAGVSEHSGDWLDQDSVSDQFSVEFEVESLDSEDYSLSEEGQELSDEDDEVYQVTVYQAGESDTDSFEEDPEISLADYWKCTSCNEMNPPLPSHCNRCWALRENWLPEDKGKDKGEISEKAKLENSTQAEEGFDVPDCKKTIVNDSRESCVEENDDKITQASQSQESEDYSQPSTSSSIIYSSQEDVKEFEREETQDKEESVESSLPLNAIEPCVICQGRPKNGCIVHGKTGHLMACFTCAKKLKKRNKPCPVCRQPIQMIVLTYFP
697 NFkB inh: inhibitors of PMA/ionomycin-induced NF-kB reporter, 697 cells, primary screen, B-cell NF-kB inhibitor project, cell-based, luminescence, uHTS; 697 B-cell NF-kB luciferase reporter, 16 h; inhibition, % at 4 µM; hit rate 0.33% among 330,000; AID 435022, 2010; in the data active = inhibition above about 35%
Jurkat NFkB inh: inhibitors of induced NF-kB luciferase reporter, primary screen, TCR NF-kB activation inhibitor project, cell-based, luminescence, uHTS; hit rate 0.53% among 330,000; inhibition, % at 4 µM; Jurkat, PMA/ionomycin-induced NF-kB luciferase reporter; AID 435003, 2010; in the data active = inhibition above about 50%
VIM-2 inhibitor: VIM-2 metallo-beta-lactamase inhibitors, primary screen, biochemical, epi-absorbance readout, Pseudomonas aeruginosa enzyme; purified VIM-2, nitrocefin hydrolysis, epi-absorbance fluorescence; AID 1527, 2009; inhibition, % at 5.6 µM; hit rate 0.89% among 290,000;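 active = inhibition above the mean of all tested compounds plus 3 SD, cutoff set per screening run, cut at about 7.5% in these data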;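 also: red hydrolysis product quenches plate fluorescence so inhibitors raise well fluorescence; 0% = enzyme with DMSO and 100% = DMSO without enzyme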
IMP-1 inh-1: IMP-1 metallo-beta-lactamase inhibitors, primary screen, biochemical, epi-absorbance readout, Pseudomonas aeruginosa enzyme. AID 1556, 2009. hit rate 0.45% among 290,000. inhibition, % at 5.6 µM. purified IMP-1, nitrocefin hydrolysis, epi-absorbance fluorescence;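 active = inhibition above the mean plus 3 SD of all compounds in the same screening run, cut at about 4.5% in these data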;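 also: 0% = IMP-1 with DMSO and 100% = DMSO wells lacking enzyme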
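system = purified recombinant IMP-1 beta-lactamase | amount = 0.2 nM IMP-1, as dispensed | medium = HEPES buffer pH 7.1 with ZnSO4 and Brij 35 | times = 25 °C, 15 min preincubation, 25 min reaction | detection = plate fluorescence quenching by hydrolysis product, ex 480/em 530 nm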
aSyn 5UTR inh: MLPCN primary screen, SNCA 5' untranslated region | alpha-synuclein 5'UTR reporter, inhibitor activity | inhibition, % (tested at 7.5 µM) | hit rate 0.82% among 300,000; in the data active = inhibition above about 60%;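 also: H4 neuroglioblastoma cells stably carrying SNCA 5'UTR luciferase fusion; 0% = DMSO wells and 100% = positive control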
IMP-1 inh-2: IMP-1 metallo-beta-lactamase inhibitors, confirmation, selectivity assay for selective VIM-2 inhibitor project, biochemical, epi-absorbance readout, triplicate. shares compounds with VIM-2 inhibitor. AID 1856, 2009. 1,300 tested, under 10 active. purified IMP-1, nitrocefin hydrolysis, epi-absorbance fluorescence. inhibition, % at 5.6 µM; call rule not given here;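 also: 0% = enzyme with vehicle and 100% = vehicle without enzyme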
VIM-2 FRET inh: VIM-2 inhibitors in FRET format, confirmation, artefact control for selective VIM-2 inhibitor project, biochemical, epi-absorbance artifact exclusion. shares compounds with VIM-2 inhibitor. purified VIM-2, CCF2 FRET substrate hydrolysis. inhibition, % at 5.6 µM. hit rate 23% among 1,300. AID 1857, 2009;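 active = inhibition above the mean of all tested compounds plus 3 SD, cut at about 19% in these data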;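 also: 0% = VIM-2 plus DMSO and 100% = no enzyme wells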
TEM-1 counter-1: TEM-1 serine beta-lactamase inhibitors, counter-screen for VIM-2 inhibitor project, biochemical, epi-absorbance, HTS; shares compounds with VIM-2 inhibitor; Purified TEM-1, nitrocefin hydrolysis, epi-absorbance fluorescence; inhibition, % at 5.6 µM; hit rate 3% among 1,300; AID 1866, 2009;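 active = inhibition above that campaign's mean inhibition plus 3 SD, cut at about 0.46% in these data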;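 also: 0% = TEM-1 with DMSO and 100% = TEM-1 with 100 µM potassium clavulanate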
VIM-2 confirm 2: VIM-2 metallo-beta-lactamase inhibitors, confirmation, biochemical, epi-absorbance, hits shared with IMP-1 screen. shares compounds with VIM-2 inhibitor. purified VIM-2, nitrocefin hydrolysis. inhibition, % at 5.6 µM. hit rate 96% among 1,300. AID 2187, 2009;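 active = inhibition of the VIM-2 beta-lactamase enzyme above about 11% from the earlier first-round screen, limit read from the data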;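 also: 0% = VIM-2 with DMSO and 100% = buffer wells without enzyme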
VIM-2 confirm: P. aeruginosa VIM-2 enzyme inhibition – biochemical, epi-absorbance, HTS, confirmation; inhibition, % at 5.6 µM; purified VIM-2 enzyme, nitrocefin absorbance; hit rate 73% among 200; shares compounds with IMP-1 inh-1; in the data active = inhibition above about 8%;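 also: 0% = enzyme with vehicle and 100% = no enzyme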
TEM-1 counter-2: Serine beta-lactamase TEM-1 inhibition, biochemical epi-absorbance counter-screen for IMP-1/VIM-2 inhibitor program; shares compounds with IMP-1 inh-1; TEM-1 beta-lactamase, nitrocefin absorbance inhibition; inhibition, % at 5.6 µM; hit rate 50% among 200; in the data active = inhibition above about 0.66%
IMP-1 inh conf: IMP-1 metallo-beta-lactamase inhibitors, confirmation, biochemical, epi-absorbance, hits shared with VIM-2 screen. inhibition, % at 5.6 µM. AID 2189, 2009. shares compounds with IMP-1 inh-1. hit rate 60% among 200. purified IMP-1 enzyme, absorbance substrate hydrolysis; in the data active = inhibition above about 4.9%;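 also: 0% = enzyme with vehicle and 100% = vehicle without enzyme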
Jurkat NFkB conf: PMA/ionomycin-induced NF-kB reporter inhibitors, Jurkat retest, confirmation, T-cell NF-kB inhibitor project, cell-based, luminescence, single concentration. shares compounds with Jurkat NFkB inh. Jurkat NF-kB luciferase, 16 h. inhibition, % at 4 µM. hit rate 27% among 2,700;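 active = inhibition reaching about 45% at 4 µM in either replicate, limit read from the data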;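 also: plate controls were PMA/ionomycin stimulated DMSO wells for no effect and unstimulated DMSO wells for full effect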
An asterisk follows results filed as active; . = not tested or not shown. Shown are actives, neighbours in structure and some others; about 4.7% of the full set was active somewhere.

SMILES | Mdm2 MdmX PPI | 697 NFkB inh | Jurkat NFkB inh | VIM-2 inhibitor | IMP-1 inh-1 | aSyn 5UTR inh | Jurkat NFkB conf | others
COc1ccc(-n2cnc3cc(C(=O)N4CCC5(CC4)OCCO5)ccc32)cc1 | 41 | -11 | 50* | -1 | -1 | -10 | 8
COc1cc([C@@H]2c3cc4c(cc3[C@@H](OC)[C@H]3COC(=O)[C@H]23)OCO4)cc(OC)c1O | 36 | -68 | 57* | . | . | 33 | 47*
CCN(CC)C(=O)c1ccc(NC(=O)c2cccc(F)c2)cc1 | -30 | -14 | -11 | -3 | 2 | -80 | .
Cc1cc(=O)oc2c(C)c(OCC(=O)N3CCN(Cc4ccccc4)CC3)ccc12 | -5 | 3 | 2 | 45* | -4 | 33 | . | IMP-1 inh-2=-3;VIM-2 FRET inh=-1;TEM-1 counter-1=-8;VIM-2 confirm 2=60*
Cc1nn(Cc2ccc(Cl)cc2Cl)c(Cl)c1C(=O)O | 21 | 3 | 4 | -2 | -3 | 12 | .
Cc1cccn2c(=O)c3cc(C(=O)N4CCC5(CC4)OCCO5)n(C)c3nc12 | 38 | -26 | 53* | -1 | -3 | 19 | 30
NNC(=O)c1nc[nH]c1C(=O)Nc1ccc(Cl)cc1C(=O)c1ccccc1 | 23 | 10 | 11 | -3 | -4 | 16 | .
C/C=C(\C)C(=O)N[C@@H](c1ccccc1)[C@@H](O)C(=O)O[C@H]1C[C@@]2(O)[C@@H](OC(=O)c3ccccc3)C3[C@](C)(C(=O)[C@H](OC(C)=O)C(=C1C)C2(C)C)[C@@H](O)C[C@H]1OC[C@@]31OC(C)=O (some centres not stated) | 34 | -14 | 66* | -1 | -3 | 104* | 71*
O=c1c2cc([N+](=O)[O-])ccc2nc(CN2CCOCC2)n1-c1ccccc1F | . | . | . | -2 | -4 | . | .
O=C(/C=C/C=C/c1ccccc1)CC1(O)C(=O)Nc2ccccc21 (configuration not stated) | 15 | 13 | 7 | -2 | -4 | -54 | .
CCOC(=O)C1CCCN(c2ccc([N+](=O)[O-])c3nonc23)C1 (configuration not stated) | . | . | . | 26* | 27* | 11 | . | VIM-2 confirm=28*;TEM-1 counter-2=34*;IMP-1 inh conf=23*
